Experimental data pooled from the literature.

SMILES	species	medium	route	dose	notes	half-life [h]
CN1CCC[C@H](CN2c3ccccc3Sc3ccccc32)C1.Cl	mouse	plasma	oral	64 mg/kg	single dose	4.37
Cc1ccc2cncc(N3CCc4c(cc(Cn5ccnc5)cc4-c4cn(C)nc4C(F)(F)F)C3=O)c2c1	male CD-1 mouse	plasma	intravenous	3 mg/kg		1.5
COc1ccc(C(O)COc2ccc(-c3csc(-c4ccc(OCC(O)c5ccc(OC)c(OC)c5)cc4)n3)cc2)cc1OC (stereo not shown)	C57BL/6 mouse	plasma	intravenous	3 mg/kg		3
Cn1cnc2c(F)c(Nc3ccc(Br)cc3Cl)c(C(=O)NOCCO)cc21	nude mouse	tumour	oral	10 mg/kg	single dose, tumour-bearing	3.7
CCc1cc(OC)c2nccc(N3CCc4c(cc(Cn5ccnc5)cc4-c4cn(C)nc4C(F)(F)F)C3=O)c2c1	male CD-1 mouse	plasma	oral	50 mg/kg		1.1
CC(C)(C)c1ccc(O)c(CN(Cc2cc(C(C)(C)C)ccc2O)C2CCC(NC(N)=O)CC2)c1 (stereo not shown)	male C57BL/6 mouse	plasma	intraperitoneal	25 mg/kg	single dose	2.4
Cc1nc(-c2cnc(NC(C)C)n(C)c2=O)ccc1Oc1ccnc(-c2cnn(C)c2)c1	female mouse	plasma	oral	30 mg/kg	single dose	15.3
CC=Cc1ccc(O)c(OC)c1	mouse	plasma	intranasal	100 mg/kg		0.302
CC[C@H](C)[C@@H]1NC(=O)[C@@](C)(NC(=O)[C@H](CCCNC(=N)N)NC(=O)[C@H](CC(C)C)NC(=O)[C@@H](NC(=O)[C@H](CCC(N)=O)NC(=O)[C@H](CC(C)C)NC(C)=O)[C@@H](C)O)CCCC=CCCC[C@@](C)(C(=O)N[C@@H](CC(C)C)C(=O)N[C@@H](Cc2ccc3ccccc3c2)C(N)=O)NC(=O)[C@H](CCCNC(=N)N)NC(=O)[C@H](CCC(N)=O)NC1=O	male BALB/c mouse	plasma	intravenous	5 mg/kg		1.4
CCc1ccc(Cc2cc([C@@H]3O[C@H](CO)[C@@H](O)[C@H](O)[C@H]3O)cc3c2CCC3)cc1	male C57BL/6 mouse	plasma	oral	1 mg/kg		3
